# Source: PubChem
# ADAM10 inh: inhibitors of human ADAM10; O14672; recombinant ADAM10, EDANS/DABCYL FRET peptide cleavage, 3 h; inhibition, % at 7 µM; hit rate 0.62% among 370,000; AID 720582;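 active = inhibition above a per-campaign cutoff equal to the mean of compounds falling between control-based bounds plus 3 SD, cut at about 20% in these data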;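 note: 0% = DMSO wells while the 100% control is not disclosed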
# Target sequence (O14672 214-748 limits assumed): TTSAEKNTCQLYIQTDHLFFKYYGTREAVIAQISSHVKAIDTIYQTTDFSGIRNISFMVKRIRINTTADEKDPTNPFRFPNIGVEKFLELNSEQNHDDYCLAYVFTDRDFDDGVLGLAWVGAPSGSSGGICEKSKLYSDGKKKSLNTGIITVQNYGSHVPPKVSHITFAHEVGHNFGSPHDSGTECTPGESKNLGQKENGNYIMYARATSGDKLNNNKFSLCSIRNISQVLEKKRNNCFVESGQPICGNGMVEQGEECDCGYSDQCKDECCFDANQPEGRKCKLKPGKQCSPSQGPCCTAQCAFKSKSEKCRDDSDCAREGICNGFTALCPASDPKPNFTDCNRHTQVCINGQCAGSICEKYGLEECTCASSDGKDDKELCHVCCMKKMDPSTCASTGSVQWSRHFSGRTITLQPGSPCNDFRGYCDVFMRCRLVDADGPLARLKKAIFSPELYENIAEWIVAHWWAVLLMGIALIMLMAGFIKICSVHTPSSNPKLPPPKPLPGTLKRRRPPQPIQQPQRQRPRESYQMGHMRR
# MPTP inh: blocks calcium-induced mitochondrial swelling. isolated mouse mitochondria, Ca2+ swelling absorbance, 30 min. inhibition, % at 10 µM. hit rate 1.4% among 360,000;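 active = inhibition of 50% or more, scaled per plate between neutral and stimulator controls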;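 note: 0% = DMSO wells given calcium and 100% = 1 mM EGTA wells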
# aDG glyco act: alpha-DG glycosylation activation; activation, % at 10 µM; hit rate 0.22% among 360,000; Pro5-aDG cells, alpha-DG glycosylation AlphaScreen (IIH6); 0% Pro5, 100% B10-LARGE cell signal;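 active = activation of at least 8% versus controls, or a plate z-score of at least 8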;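 note: Pro5 are CHO cells carrying HIG-tagged alpha-DG that lacks glycosylation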
# ADAM17 inh: inhibitors of human ADAM17 | recombinant ADAM17, EDANS/DABCYL FRET peptide cleavage | inhibition, % at 6.95 µM | hit rate 0.83% among 370,000 | AID 720648;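 active = inhibition above the mean of compounds lying between control limits plus 3 SD, set per campaign, cut at about 8.5% in these data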;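 note: 0% = DMSO-only wells as the low control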
# V-ATPase pHluor: yeast V-ATPase proton transport regulation by pHLuorin; S. cerevisiae, pHLuorin cytosolic pH fluorescence; response, % at 10 µM; hit rate 0.37% among 350,000; AID 504577; in the data active = response mostly above about 7.3%, no sharp cut-off; inactive = mostly below about 5.4%; note: actives read high
# Hep lipid drop: hepatic lipid droplet formation modulation; AML12 mouse hepatocytes, oleate lipid droplets, BODIPY imaging; inhibition, % at 6.5 µM; hit rate 0.4% among 240,000;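 active = lipid droplet intensity inhibited by at least 50%, with more than 500 cells counted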
#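 Test system: AML12 mouse liver cells; schedule: overnight exposure; technique: high-content imaging of BODIPY-stained droplets and DAPI nuclei; read-out: % inhibition of corrected integrated BODIPY droplet signal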
# V-ATPase pH SP: regulators of yeast V-ATPase proton transport; shares compounds with V-ATPase pHluor; S. cerevisiae pHLuorin cytosolic pH; response, % at 10 µM; hit rate 2% among 980; in the data active = response above about 24%;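 note: plate controls were vehicle wells for no effect and positive control wells for full effect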
# * = called active by the depositor; . = no result given. Only some compounds are listed: those with a hit (about 3.1% of all), similar ones and a draw of the others.
SMILES,ADAM10 inh,MPTP inh,aDG glyco act,ADAM17 inh,V-ATPase pHluor,Hep lipid drop,V-ATPase pH SP
CC1=NOC(=O)/C1=C/c1ccc2c(c1)OCO2,-3,-1,0,-5,11*,-27,-31
CCN(C(=O)CN1CCN(c2nc(-c3ccccc3)cs2)CC1)c1ccccc1C,16,.,.,7,.,.,.
CCCC1CC(CSC(=N)N)OC1=O (stereo unspecified),-7,-5,0,-5,2,13,.
COc1nn(-c2nc(-c3ccccc3)cc(C(F)(F)F)n2)cc1[N+](=O)[O-],8,1,0,-3,17*,0,0
CC(=O)c1nnn(-c2cccc(C#N)c2)c1C,1,1,0,-3,13*,36,-1
O=C(CN1CCc2ccccc2C1)Nc1ccccc1N1CCCCCC1,.,8,0,.,16*,-32,-1
O=C1COc2ccc(C(=O)CSc3ccccc3C(=O)O)cc2N1,4,0,0,-1,0,16,.
Cn1nc(NC(=O)C(C)(C)C)c2c(F)cccc21,1,0,0,-1,12*,13,1
CCSc1nnc(NC(=O)[C@@H](NC(=O)c2cccc(C)c2)C(C)C)s1,-5,1,0,-1,11,-26,.
O=C1C(C=NC2CC2)=C(O)c2ccccc21,9,-1,0,1,9.8*,6,0
O=S(=O)(c1ccc(Cl)s1)N1CCC(c2nc3ccccc3o2)CC1,-7,.,.,0,.,.,.
COc1cc(NC(=S)NC(=O)c2ccco2)ccc1NC(=O)C(C)C,-8,3,0,-1,7,-1,.
Cc1cc(C)nc(NS(=O)(=O)c2ccc(NC(=O)Nc3ccccc3F)cc2)n1,-4,2,0,-3,-4,-1,.
COc1ccc(OCc2nn3c(-c4ccccn4)nnc3s2)cc1,0,-1,1,-2,9.5*,.,2
COc1ccc(-n2ccn(CC(=O)Nc3ccc(OC)cc3OC)c(=O)c2=O)cc1,-14,-2,0,-2,9.4*,10,3
Cc1ccc(-c2nnc(N3CCN(C(=O)COc4cccc(C)c4)CC3)c3ccccc23)cc1,7,26,0,-1,2,28,.
Cc1ccc(NC(=S)NNC(=S)NC2CCCCC2)cc1,5,9,0,3,1,-7,.
Fc1cccc(NC(=S)NNc2ccccc2)c1,3,1,0,-2,-1,-10,.
N=C1/C(=C/c2cccn2Cc2ccc(F)cc2)C(=O)N=C2SC=CN12,-16,-1,0,-4,11*,-6,-1
O[C@@H]1CN(C2CCN(Cc3ccccc3)CC2)CC[C@H]1N1CCCCCC1,-3,-1,0,-1,11*,.,0
Cc1cccc(NC(=O)c2cccc(NC(=O)c3ccco3)c2)c1C,8,4,0,-5,3,.,.
CCC1S/C(=N/N=C/c2ccco2)N(Cc2ccccc2)C1=O (stereo unspecified),4,2,0,5,60*,6,2
CC(=O)N1CCN(C(=O)C2CCCN(C(=O)c3ccc4c(c3)NC(=O)CS4)C2)CC1 (stereo unspecified),-5,.,.,0,.,.,.
N#CC(=C1CCCC1)c1nc(-c2ccccc2)cs1,4,1,0,-3,9.7*,.,-4
COc1ccc2nc(NC(=O)CSc3nc4ccccc4o3)sc2c1,-7,-7,1,4,12*,.,1
SMILES,ADAM10 inh,MPTP inh,aDG glyco act,ADAM17 inh,V-ATPase pHluor,Hep lipid drop,V-ATPase pH SP
Cc1ccc(Cl)cc1N1CCN(C(=O)CNC(=O)c2ccc(Br)o2)CC1,-6,-2,1,-4,8.1*,.,6
CN(C)/C=N/c1sc2c(c1C#N)CCCC2,-5,-1,0,-1,11*,8,5
O=C(Nc1cc2c(cc1Br)OCCCO2)c1cccnc1,-5,0,0,2,9.4*,-4,6
O=C(O)c1ccc(NC(=S)NC2CCCCC2)cc1,7,0,0,4,3,31,.
COc1ccc(-c2nnc3sc(COc4ccccc4)nn23)cc1,-13,10,0,-3,-1,.,.
O=C(CN(CCc1ccccc1)S(=O)(=O)c1ccccc1)N1CCOCC1,1,.,.,1,.,.,.
CC[C@@]1(c2ccc(C)cc2)C(=O)N(C(=O)OC)N1C(=O)OC,-7,.,.,-4,.,.,.
Cc1ccc(NC(=O)CCC(=O)NNC(=O)c2ccccc2Cl)c(C)c1,0,3,1,-1,13*,-22,-2
COc1ccccc1N1CCN(C(=O)C2CCN(S(=O)(=O)c3ccc4c(c3)CC(C)N4C(=O)C3CC3)CC2)CC1 (stereo unspecified),8,0,0,8,14*,-1,1
Cc1ncsc1CCOC(=O)c1ccc([N+](=O)[O-])cc1,5,0,0,2,45*,1,-1
Cc1ccc(NC(=O)COc2cccnc2[N+](=O)[O-])cc1S(=O)(=O)N1CCCCC1,11,3,0,7,57*,8,3
CCn1cc(S(=O)(=O)N2CCN(Cc3cccc(Cl)c3)CC2)cn1,6,-2,0,0,6.1*,10,1
COC(=O)[C@]12C[C@H](CC(=O)NCc3ccc(OC)c(OC)c3)C(=O)N(Cc3ccco3)C1=C[C@H](C1CCCC1)O[C@@H]2C,0,.,.,-4,.,.,.
Fc1ccc(CNC(=S)NCc2ccccc2)cc1,-7,2,0,-3,-4,0,.
Cc1ccc(S(=O)(=O)N(C)Cc2ccc(C(=O)N/N=C3\CCCC(=O)C3)cc2)cc1,-198,-1,0,-70,3,17,.
NS(=O)(=O)c1cccc(NC(=O)c2ccccc2NS(=O)(=O)c2ccc(F)cc2)c1,-42,0,0,-21,3,2,.
CCOc1cc(/C=C/C(=O)c2ccc3c(c2)OCCO3)ccc1OCC(=O)N(C)C,-4,1,0,-1,15*,2,0
CCOc1ccc(-n2c(SCC(=O)Nc3cc(C)c(NC(=O)c4ccccc4)cc3OC)nnc2-c2ccncc2)cc1,2,.,.,5,.,.,.
CN(C)S(=O)(=O)Oc1cccc(C(=O)Nc2cccc(Cl)c2)c1,9,16,5,7,2,.,.
